procasp3 activ = activates human procaspase-3; P42574; recombinant procaspase-3 D3A, Ac-DEVD-pNA absorbance 405 nm; activation, % at 8.5 µM; hit rate 0.11% among 330,000; AID 463141;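 active means activation above the mean of all tested compounds plus 3 SD, cut at about 21% in these data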
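Test system: Procaspase-3 D3A mutant, all three cleavage aspartates alanine | Dosing: Single dose, 8.5 µM nominal compound, 0.8% DMSO | Schedule: 1 h preincubation, 2 h reaction | Technique: 405 nm absorbance of p-nitroaniline, reads at 0 and 120 min | Repeats: One well per compound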
PREPL inh = inhibitors of human prolyl oligopeptidase-like enzyme PREPL | recombinant PREPL, fluorescence polarization activity-based probe | hit rate 0.68% among 320,000 | inhibition, % at 5.96 µM | Q4J6C6; in the data active means inhibition above about 43%
LYPLA1 inh = counter-screen for PME1 inhibitors: inhibitors of human LYPLA1 | O75608 | recombinant LYPLA1, FP-Rh probe fluorescence polarization | inhibition, % at 5.9 µM | hit rate 0.16% among 320,000;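 active means inhibition above the mean of all tested compounds plus 3 SD, set per campaign, cut at about 14% in these data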;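 further: inhibitors block serine hydrolase probe labeling of LYPLA1 so polarization falls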
LYPLA2 counter = counter-screen for PME1 inhibitors: inhibitors of human LYPLA2; recombinant LYPLA2, FP-Rh probe fluorescence polarization; inhibition, % at 5.9 µM; hit rate 0.38% among 320,000; O95372; AID 2177;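 active means inhibition above the screen-wide mean plus 3 SD, limit set per campaign, cut at about 26% in these data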
proCasp7 act = activates human procaspase-7, counter-screen for procaspase-3 activators; hit rate 0.093% among 330,000; activation, % at 8.5 µM; P55210; AID 463210; recombinant procaspase-7, Ac-DEVD-pNA absorbance 405 nm; D23A/D198A/D206A triple mutant, cannot self-cleave; scale: DMSO 0, 5 µM enzyme 100;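 active means percent activation above the screen-wide mean plus 3 SD, cut at about 25% in these data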
Target sequence (P55210 whole entry D23A/D198A/D206A): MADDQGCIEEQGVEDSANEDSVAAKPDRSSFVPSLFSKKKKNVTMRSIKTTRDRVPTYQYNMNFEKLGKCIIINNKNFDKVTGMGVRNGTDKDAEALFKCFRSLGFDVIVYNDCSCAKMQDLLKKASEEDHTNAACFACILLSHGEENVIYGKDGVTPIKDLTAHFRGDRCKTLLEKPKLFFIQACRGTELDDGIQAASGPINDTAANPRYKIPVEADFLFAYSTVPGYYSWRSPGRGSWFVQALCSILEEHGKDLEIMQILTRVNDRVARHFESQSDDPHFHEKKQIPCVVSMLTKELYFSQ
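Replicates: singlicate. Assay system: Procaspase-7 triple mutant (PC-7 D3A). Signal: 405 nm absorbance of p-nitroaniline. Times: 1 h preincubation, 2 h reaction. Buffer or medium: Zinc-free HEPES pH 7.4 with 300 mM NaCl, 0.01% Triton X-100. Also added: DEVD-pNA substrate. Benchmarks: DMSO wells as 0%, DMSO with 5 µM added PC-7 as 100%.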
LYPLA2 conf = LYPLA2 (human) inhibition, confirmation counter-screen; AID 2232; recombinant LYPLA2, FP-Rh probe fluorescence polarization; hit rate 72% among 1,100; inhibition, % at 5.9 µM; shares compounds with LYPLA2 counter;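 active means mean inhibition across replicates above the hit cutoff set in the primary screen, cut at about 26% in these data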;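 further: blocked labeling of the enzyme by serine hydrolase FP-Rh probe lowers polarization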
LYPLA2 gel ABPP = inhibitors of human LYPLA2; inhibition, % at 20 µM; AID 652029; hit rate 30% among 150; shares compounds with LYPLA2 counter; rhLYPLA2 in mouse brain proteome, gel ABPP FP-Rh;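 active means inhibition of LYPLA2 enzyme probe labeling above about 50%, limit read from the data; inactive means inhibition below that limit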;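 further: loss of FP-Rh probe labeling of the LYPLA2 gel band measured as band density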
A number is an active result; . = inactive; / = no result given. A selection: hits, their analogues and other compounds. The true share with any hit is near 1%.

SMILES	procasp3 activ	PREPL inh	LYPLA1 inh	LYPLA2 counter	proCasp7 act	LYPLA2 conf	others
COc1ccc(N2CCN(C(=O)c3ccc(-n4nc(C)cc4C)cc3)CC2)cc1	.	.	.	41	.	39
Cn1nc(-c2ccccc2)c(N2CCCCC2)cc1=O	.	.	.	.	.	/
CON=Cc1ccc(N2CCN(C(=O)c3ccc(Cl)cc3Cl)CC2)c([N+](=O)[O-])c1	/	/	/	/	/	/	LYPLA2 gel ABPP=.
CCn1ncc(C2=NOC(C(=O)NCCc3ccccc3)C2)c1C (stereo not given)	.	.	.	.	.	/
O=C(Nc1ccc(Cl)cc1)Nn1cnc2ccccc2c1=O	.	.	.	30.2	.	34.1
Cc1ccc(-c2c(C#N)c(N)n(-c3ccc(C)cc3)c(=O)c2C#N)cc1	.	.	.	.	.	/
COc1ccc(C(=O)N2CCN(c3cccc(Cl)c3)CC2)cc1	.	.	.	.	.	/
CCC(=O)c1ccc(CCCCCC(=O)O)s1	.	.	.	.	.	/
O=C(NCCc1ccc(Cl)cc1)c1ccc2ccccc2n1	.	.	.	.	.	/
CCCN1C(=O)/C(=C/c2ccc(N3CCOCC3)cc2)NC1=S	.	.	.	.	.	/
COc1ccc(N2CCN(C(=O)c3ccc(NC(=O)C4=CSCCO4)cc3)CC2)cc1	.	.	.	34.8	.	38.1
CC(C)(C)n1ncc2c(=O)n(CC(=O)N3CCCCCC3)cnc21	.	.	.	29.1	.	.
CON=Cc1ccc(N2CCN(C(=O)c3cccc(C(F)(F)F)c3)CC2)c([N+](=O)[O-])c1	/	/	/	/	/	/	LYPLA2 gel ABPP=88
Cc1cc(C)n(-c2ccc(C(=O)OCC(=O)N3CCN(c4ccccc4)CC3)cc2)n1	.	.	/	/	.	/
COc1ccc(CCNC(=O)C2CC(c3ccccc3C(F)(F)F)=NO2)cc1 (stereo not given)	.	.	.	.	.	/
CCCc1cc(=O)oc2c3c(cc(OCC(=O)NCc4ccncc4)c12)OC(C)(C)CC3	.	.	.	.	.	/
C[C@@H]1CN([C@H](C)CO)C(=O)c2cc(NC(=O)Nc3cccc4ccccc34)ccc2O[C@H]1CN(C)Cc1ccc(C(F)(F)F)cc1	.	.	/	/	.	/
CCn1cc(C(=O)OCC(=O)Nc2c(C)cccc2C)c(=O)c2ccc(C)nc21	.	.	.	.	.	/
COc1ccc(C(=O)O/N=C2\CCCc3nonc32)cc1	.	.	.	41.9	.	60.6
COc1ccc(N2CCN(C(=O)c3ccc(C(C)(C)C)cc3)CC2)cc1	.	.	.	78.8	.	86.7	LYPLA2 gel ABPP=86.0
Fc1cc(Br)ccc1NC(=S)NCCc1ccccc1	.	.	.	.	.	/
COc1ccc(/C=C2\SC(=O)N(CC(=O)Nc3cccc(C)c3)C2=O)cc1O	.	.	.	41	.	38
Cc1ccccc1NC(=O)c1nn(C)c2c1CS(=O)(=O)c1ccccc1-2	.	.	.	39.8	.	46.0
Cc1nnsc1C(=O)N1CCCC(N2CCN(c3cccc(C(F)(F)F)c3)CC2)C1 (stereo not given)	.	.	.	55	.	56	LYPLA2 gel ABPP=.
Cc1nn(-c2ccc(F)cc2)c2sc(C(=O)OC3CCOC3=O)cc12 (stereo not given)	.	.	.	35.0	.	28.1
SMILES	procasp3 activ	PREPL inh	LYPLA1 inh	LYPLA2 counter	proCasp7 act	LYPLA2 conf	others
CCOC(=O)c1sc(N2C(=O)C(O)=C(C(=O)c3ccco3)C2c2cccc(Cl)c2)nc1C (stereo not given)	.	.	.	.	.	/
COc1ccc(N2CCN(C(=O)c3ccc(N4C(=O)NC5CC4(C)Oc4ccccc45)cc3)CC2)cc1 (stereo not given)	.	.	.	33.6	.	39.5
Nc1c(C(=O)O)ccc2c1C(=O)c1ccccc1C2=O	.	.	.	.	.	/
O=C(NCC(c1ccco1)N1CCCC1)c1sc2cc(F)ccc2c1Cl (stereo not given)	.	.	/	/	.	/
CC(C)c1ccc(/C=C2\SC(=S)N(CCC(=O)NCCCn3ccnc3)C2=O)cc1	.	.	.	.	.	/
COc1cc(/C=C2\SC(=O)N(CC(=O)Nc3cccc(C)c3)C2=O)ccc1OC(C)C(=O)O (stereo not given)	.	.	.	74	.	74	LYPLA2 gel ABPP=80

Compound activity: PubChem, The Scripps Research Institute Molecular Screening Center
